# From paper PMC2939729 (Cancer cell, 2010)
# Assays:
# cancer cell lines = test: Proliferation of a wide variety of cancer cell lines; format: cell-based
# PLK4 = molecular target: T1, PLK4 (Homo sapiens, UniProt O00444); test: Inhibitory effect on PLK4 in vitro and in vivo
# T1 sequence (O00444 1-970): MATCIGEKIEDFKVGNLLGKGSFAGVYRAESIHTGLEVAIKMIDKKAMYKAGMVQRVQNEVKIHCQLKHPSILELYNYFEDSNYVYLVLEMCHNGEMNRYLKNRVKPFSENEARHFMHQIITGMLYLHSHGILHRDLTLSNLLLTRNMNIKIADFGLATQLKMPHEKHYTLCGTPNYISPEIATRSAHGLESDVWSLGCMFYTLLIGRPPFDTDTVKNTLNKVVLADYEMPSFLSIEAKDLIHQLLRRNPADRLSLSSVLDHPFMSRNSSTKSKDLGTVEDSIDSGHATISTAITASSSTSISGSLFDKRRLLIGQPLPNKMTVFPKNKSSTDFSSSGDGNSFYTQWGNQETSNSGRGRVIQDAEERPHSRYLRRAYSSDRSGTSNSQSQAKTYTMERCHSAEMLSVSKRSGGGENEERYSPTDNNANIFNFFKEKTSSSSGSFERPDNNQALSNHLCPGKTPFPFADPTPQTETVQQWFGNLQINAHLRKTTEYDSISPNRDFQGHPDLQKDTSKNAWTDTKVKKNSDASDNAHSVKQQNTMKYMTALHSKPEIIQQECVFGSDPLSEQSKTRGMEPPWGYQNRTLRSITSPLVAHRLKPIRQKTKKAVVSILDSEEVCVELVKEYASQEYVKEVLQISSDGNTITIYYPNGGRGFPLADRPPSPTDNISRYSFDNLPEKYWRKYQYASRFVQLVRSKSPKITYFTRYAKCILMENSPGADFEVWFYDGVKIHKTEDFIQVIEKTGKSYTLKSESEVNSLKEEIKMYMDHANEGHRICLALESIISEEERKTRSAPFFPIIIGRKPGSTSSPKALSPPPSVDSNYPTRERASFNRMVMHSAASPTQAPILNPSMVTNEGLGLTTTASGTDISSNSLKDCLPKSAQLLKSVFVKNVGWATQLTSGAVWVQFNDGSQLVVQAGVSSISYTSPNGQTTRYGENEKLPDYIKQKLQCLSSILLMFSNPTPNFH
# [1] = tested on: xenografted human (HeLa) or syngeneic mouse (LL/2) tumors; test: In vivo tumorigenesis experiments; parameters: species or system mice
# Method in brief: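 Tumour cells in DMEM were injected s.c. into the right flank of 6-week-old mice: HeLa at 5 × 10^5 into Nod/Scid mice, or LL/2 at 1 × 10^6 into C57Bl/6 mice. Groups of 6 received 50 mg/kg i.p. twice daily, starting day 1, 7 or 14 (HeLa, to day 28) or day 1, 7 or 10 (LL/2, to day 17). Controls received carrier solution. Tumours were measured by caliper every 2–3 days, volume = L × W² × 0.52. BrdU was detected in tumour sections with anti-BrdU antibody, DAPI counterstain (6 mice, 9 slices). Student's t test was used.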
# [2] = Tolerability experiments in mice, 14 days
# BMK1 = BMK1 (Homo sapiens, UniProt Q13164); test: EGF-induced BMK1 activation in HeLa cells; format: cell-based; conditions: 1 μM compound for one hour, EGF 17 min
# [3] = tested on: basic fibroblast growth factor (bFGF) induced angiogenesis; test: bFGF-induced angiogenesis in Matrigel plugs; format: in vivo; conditions: mice, Matrigel with 400 ng/mL bFGF, treated for 6 days
# Method in brief: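 Mice were implanted with Matrigel containing 400 ng/mL bFGF and treated with test compound or vehicle for 6 days, starting the next day. Plugs were harvested, sectioned and stained with Masson's trichrome (6 mice, 9 slices), and plug hemoglobin content was measured. Student's t test was used.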
# MEK5 = molecular target: T2, MEK5 (Homo sapiens, UniProt Q13163); test: KiNativ profiling in HeLa cell lysates; format: binding; conditions: at up to 50 μM
# T2 sequence (Q13163 1-448): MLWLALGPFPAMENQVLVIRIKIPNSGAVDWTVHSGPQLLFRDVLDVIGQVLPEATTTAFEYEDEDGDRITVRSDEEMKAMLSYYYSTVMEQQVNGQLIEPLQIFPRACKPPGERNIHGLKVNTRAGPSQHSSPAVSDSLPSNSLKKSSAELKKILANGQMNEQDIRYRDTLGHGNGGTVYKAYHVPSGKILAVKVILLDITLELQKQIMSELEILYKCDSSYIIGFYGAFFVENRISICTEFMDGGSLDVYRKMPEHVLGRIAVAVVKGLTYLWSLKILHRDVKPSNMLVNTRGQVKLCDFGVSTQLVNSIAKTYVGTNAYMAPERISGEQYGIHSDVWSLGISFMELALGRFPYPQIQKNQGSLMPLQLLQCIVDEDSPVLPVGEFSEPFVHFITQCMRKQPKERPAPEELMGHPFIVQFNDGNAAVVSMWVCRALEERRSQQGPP
# Method in brief: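 HeLa lysates (5 mg/mL total protein) were preincubated 15 min with test compound at 50, 10, 2, 0.8 or 0 μM. ATP or ADP acylphosphate probe was then added (5 μM final) for 10 min, and the reaction was stopped with urea and processed for MS. Each kinase signal came from up to four fragment ions of its peptide-probe conjugate. % inhibition was taken against untreated lysate, with duplicate reactions.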
# ERK1/2 = test: EGF-induced ERK1/2 activation in HeLa cells; format: cell-based, human; conditions: 1 μM compound for one hour, EGF 17 min
# BMK1, sequence (Q13164 whole entry): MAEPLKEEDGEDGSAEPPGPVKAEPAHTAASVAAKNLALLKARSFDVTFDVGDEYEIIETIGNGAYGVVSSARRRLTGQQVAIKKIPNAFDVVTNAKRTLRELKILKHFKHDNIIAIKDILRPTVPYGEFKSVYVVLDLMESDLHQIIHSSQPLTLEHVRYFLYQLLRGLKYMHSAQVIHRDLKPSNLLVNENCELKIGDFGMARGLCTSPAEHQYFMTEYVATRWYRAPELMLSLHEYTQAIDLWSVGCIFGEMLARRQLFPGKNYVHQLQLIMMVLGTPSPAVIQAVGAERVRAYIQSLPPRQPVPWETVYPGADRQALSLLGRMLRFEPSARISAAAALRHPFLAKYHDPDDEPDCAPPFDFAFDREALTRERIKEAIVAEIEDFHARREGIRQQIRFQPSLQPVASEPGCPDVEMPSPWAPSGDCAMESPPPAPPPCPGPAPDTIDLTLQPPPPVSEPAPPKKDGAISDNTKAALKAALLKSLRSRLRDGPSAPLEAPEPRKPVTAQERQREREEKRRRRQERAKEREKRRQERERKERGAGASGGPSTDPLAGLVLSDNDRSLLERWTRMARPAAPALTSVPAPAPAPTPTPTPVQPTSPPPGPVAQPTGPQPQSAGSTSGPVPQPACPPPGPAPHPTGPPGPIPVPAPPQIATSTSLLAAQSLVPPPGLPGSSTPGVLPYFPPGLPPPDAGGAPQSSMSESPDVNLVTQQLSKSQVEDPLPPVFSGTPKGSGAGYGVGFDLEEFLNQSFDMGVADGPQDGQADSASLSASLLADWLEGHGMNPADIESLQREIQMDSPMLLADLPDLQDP
smiles,measurement,setting,value
CCOc1cc(N2CCC(O)CC2)ccc1Nc1ncc2c(n1)N(C)c1ccccc1C(=O)N2C [XMD8-92],effect on proliferation,cancer cell lines,inhibitory effect
same,inhibitory effect on PLK4,PLK4,no significant inhibitory effect
same,incorporation of BrdU during tumor cell division,"[1]; HeLa or LL/2 tumor sections, immuno-staining",effectively inhibited
same,inhibition of tumor growth,"[1]; mice, 50 mg/kg twice a day intraperitoneally",95%
same,side effects to the animals,"[1]; tumor-bearing mice, 50 mg/kg twice a day intraperitoneally",without obvious side effects
same,vasculature instability,[2]; XMD8-92-treated mice,No vasculature instability
same,plasma concentrations of drug,"[2]; mice, IP dosing of 50 mg/kg, maintained throughout the 14 days",approximately 10 μM
same,Growth factor-induced activation of cellular BMK1,BMK1,effectively blocked
same,bFGF induced angiogenesis in Matrigel plugs,[3],significantly inhibits
same,inhibition of MEK5,MEK5,not significantly inhibited
same,Growth factor-induced activation of cellular ERK1/2,ERK1/2,but not the structurally similar ERK1/2
